The record followed here is ChEMBL document CHEMBL1123806, “Effects of derivatives of kahweol and cafestol on the activity of glutathione S-transferase in mice” (1987).

Assay [1] has as its target T1, Glutathione S-transferase Mu 1 (Mus musculus) (UniProt P10649).
T1 sequence (whole entry): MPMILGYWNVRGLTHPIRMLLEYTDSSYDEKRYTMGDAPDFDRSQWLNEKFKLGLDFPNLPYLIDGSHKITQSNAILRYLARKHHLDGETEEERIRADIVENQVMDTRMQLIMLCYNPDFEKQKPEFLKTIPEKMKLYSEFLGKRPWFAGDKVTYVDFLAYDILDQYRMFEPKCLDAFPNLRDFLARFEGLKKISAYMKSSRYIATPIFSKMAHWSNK
Briefly: GST activity in the cytosols of liver of ICR/Ha mice, using 1-Chloro-2,4-dinitrobenzene as substrate. Format: functional, tissue-based. Summed up: (§1)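 Mice (6-8 wk, groups of 4-5, semipurified diet) dosed po once daily for 3 days with 10 μmol in 0.2 mL cottonseed oil/10% ethanol. Vehicle-only controls. Killed 24 h after the last dose. Tissue homogenized in phosphate buffer pH 7.5, then spun at 100000g for 1 h to give cytosol. CDNB conjugation read at 340 nm, 30 °C, pH 6.5 phosphate, 5 mM GSH, 1 mM CDNB. Units µmol/min/mg protein, mean ± SD; ratio = treated/control.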

The species named for assay [2] is Mus musculus. Nature of the assay: GST activity in the cytosols of small bowel mucosa of ICR/Ha mice was determined by using 1-Chloro-2,4-dinitrobenzene as the substrate. Type of assay: functional. Summed up: as §1
The species entered for assay [3] is Mus musculus. Briefly: Tissue acid-soluble sulfhydryl levels of liver of ICR/Ha mice. P<0.005. Type of assay: functional. Summed up:
(§2)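 Same dosing: 10 μmol po daily for 3 days in cottonseed oil/10% ethanol, vehicle controls, tissues taken 24 h after the last dose. Homogenate (phosphate pH 7.5) used at once. Ellman method: equal volume 4% sulfosalicylic acid, then supernatant plus 9 volumes of 0.1 mM DTNB in 0.1 M phosphate pH 8.0. Read spectrophotometrically. Units µmol SH/g tissue, mean ± SD; ratio = treated/control.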

The species entered for assay [4] is Mus musculus. Nature of the assay: Tissue acid-soluble sulfhydryl levels of small bowel mucosa of ICR/Ha mice. P < 0.005. Format: functional. A digest of the protocol: as §2
The nature of assay [5]: Ratio is the compound /control(SH level in liver). Format: functional, Mus musculus. A digest of the protocol: as §2
The species entered for assay [6] is Mus musculus. Briefly: Ratio is the compound /control(SH in small bowel mucosa). Type of assay: functional. A digest of the protocol: as §2
Assay [7] deals with T1, Glutathione S-transferase Mu 1 (Mus musculus). Nature of the assay: Ratio is the compound /control(Specific activity in liver(GST)). Type of assay: functional, tissue-based. A digest of the protocol: as §1
Assay [8] has the same target. Nature of the assay: Ratio is the compound /control(Specific activity in small bowel mucosa(GST)). Type of assay: functional. A digest of the protocol: as §1
Assay [9] is filed under the species Mus musculus. Nature of the assay: GST activity in the cytosols of small bowel mucosa of ICR/Ha mice was determined by using 1-Chloro-2,4-di nitrobenzene as the substrate. Format: functional. Summed up:
as §1

The target in assay [10] is T1, Glutathione S-transferase Mu 1 (Mus musculus). Nature of the assay: GST activity in the cytosols of the forestomach of ICR/Ha mice was determined by using 1-Chloro-2,4-dinitrobenzene as the substrate. The following applies: Stomach. Type of assay: functional, tissue-based. Summed up:
as §1

For assay [11] the target is unchanged. Briefly: GST activity in the cytosols of the lung of ICR/Ha mice was determined by using 1-Chloro-2,4-dinitrobenzene as the substrate. Format: functional. A digest of the protocol:
as §1

Assay [12] in a line: Tissue acid-soluble sulfhydryl levels of liver of ICR/Ha mice. Type of assay: functional, Mus musculus. Summed up:
as §2

The species named for assay [13] is Mus musculus. Briefly: Tissue acid-soluble sulfhydryl levels of small bowel mucosa of ICR/Ha mice. Format: functional. A digest of the protocol:
as §2

Assay [14] concerns the target T1, Glutathione S-transferase Mu 1 (Mus musculus). Nature of the assay: Ratio is the compound /control(Specific activity in forestomach). The following applies: Stomach. Format: functional, tissue-based. A digest of the protocol:
as §1

Assay [15] has the same target. Nature of the assay: Ratio is the compound /control(Specific activity in lung). Type of assay: functional. A digest of the protocol: as §1
The species entered for assay [16] is Mus musculus. Nature of the assay: GST activity in the cytosols of small bowel mucosa of ICR/Ha mice was determined by using 1-Chloro-2,4-dinitrobenzene as the substrate. Type of assay: functional. A digest of the protocol:
as §1

On to `CC(=O)OC[C@@]1(O)C[C@@]23CCC4[C@H]5CCO[C@H]5CC[C@@]4(C)C2CCC1C3` (stereo partly drawn), for which the Specific activity (uM min-1 (mg of protein)-1) in [1] is 1.25. Besides, the Specific activity in the assay filed under Mus musculus [2] is given as 0.41 uM min-1 (mg of protein)-1. Also, the SH level was found to be 14.3 µM/g in the assay filed under Mus musculus [3] and 8.2 µM/g in the assay filed under Mus musculus [4]. In addition, the Ratio turned out to be 1.42 in [5], 1.4 in the assay listed under Mus musculus [6], 1.06 in assay [7] and 1 in [8].

Take `C[C@@]12C=Cc3occc3C1CC[C@]13CCC(CCC12)C3` (stereo partly drawn): the Specific activity (uM min-1 (mg of protein)-1) in [1] amounted to 3.06; in assay [10], 0.63; in assay [11], 0.36. For the same compound, in the assay listed under Mus musculus [9], the Specific activity is given as 1.18 uM min-1 (mg of protein)-1. The SH level in assay [12] amounted to 9.5 µM/g; in the assay filed under Mus musculus [13], 7.8 µmol/g. Moreover, the Ratio in assay [5] was determined as 1.1; in the assay filed under Mus musculus [6] it was 1.2; in [14], 0.9; in assay [7], 2.1; in assay [15] it was 1.2; in assay [8], 3.9.

Regarding `C[C@@]12CC[C@@H]3OCC[C@@H]3C1CC[C@@]13CC(CCC12)[C@@](O)(CO)C3` (stereo partly drawn), the Specific activity (uM min-1 (mg of protein)-1) in assay [1] was 1.48. For the same compound, the Specific activity in the assay filed under Mus musculus [16] was 0.54 uM min-1 (mg of protein)-1. Moreover, the SH level in assay [12] came out at 14.5 µM/g; in the assay filed under Mus musculus [13] it was 7.4 µmol/g. The Ratio in [5] came out at 1.44; in the assay listed under Mus musculus [6], 1.2; in assay [7], 1.25; in assay [8], 1.4.
